Published values pooled from the literature.
Compare with care: the assays were run in different laboratories.
Target: 5-hydroxytryptamine receptor 2C (HTR2C, Homo sapiens, UniProt P28335)
One construct used (P28335 33-458): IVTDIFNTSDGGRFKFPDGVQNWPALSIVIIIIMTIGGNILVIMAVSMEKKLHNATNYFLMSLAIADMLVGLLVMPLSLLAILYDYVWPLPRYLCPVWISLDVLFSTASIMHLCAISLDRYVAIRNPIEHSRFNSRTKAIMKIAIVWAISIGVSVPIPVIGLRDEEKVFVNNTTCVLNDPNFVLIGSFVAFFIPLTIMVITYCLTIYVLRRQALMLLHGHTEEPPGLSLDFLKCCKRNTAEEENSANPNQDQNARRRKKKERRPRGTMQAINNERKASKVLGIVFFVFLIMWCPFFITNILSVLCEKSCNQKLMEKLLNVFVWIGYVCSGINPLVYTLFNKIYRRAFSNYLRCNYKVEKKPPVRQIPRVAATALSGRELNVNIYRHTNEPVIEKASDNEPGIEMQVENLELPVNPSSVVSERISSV

CC1Cc2ccccc2N1C(=O)NCCCCN(C)[C@@H]1Cc2cccc3[nH]c(=O)n(c23)C1 (mixture of isomers)  Ki (ligand displacement, radioligand): > 10000 nM
C#CCOCCOCCOc1ccc2c3c1C1CCCC1N3CCNC2 (racemic)  EC50 (calcium signal, agonist, fluorescence): 237 nM
CCCCN1CCC(COC(=O)c2ccc(N)c(OCF)c2)CC1  Ki (cell-free assay, radioligand): > 10000 nM
CN(CCCCNC(=O)c1cc2ccccc2[nH]1)[C@@H]1Cc2cccc3[nH]c(=O)n(c23)C1  Ki (ligand displacement, radioligand): 2440 nM
Cc1nc2cc(OCCCCN3CCN(c4cccc(Cl)c4Cl)CC3)ccc2s1  Ki (cell-free assay, radioligand): 160 nM
OC[C@@]12C[C@@H]1[C@@H](n1cnc3c(N[C@@H](C4CCC4)C4CC4)nc(I)nc31)[C@H](O)[C@@H]2O  Kb (calcium signal, antagonist): 148 nM
Fc1ccc(CCCCN2CCN(c3ccccn3)CC2)cc1  Ki (ligand displacement, radioligand): > 10000 nM
O=C1c2ccccc2CCN1CCCCN1CCN(c2cccc(Cl)c2Cl)CC1  Ki (ligand displacement, radioligand): 354 nM
CC(C)(C)c1cc(C(C)(C)CO)c(O)cc1NC(=O)c1c[nH]c2ccccc2c1=O  Ki (ligand displacement, radioligand): 1550 nM
CNc1nc2cc(OCCCCN3CCC(c4cccc(Cl)c4Cl)CC3)ccc2s1  Ki (cell-free assay, radioligand): 73 nM
CN(Cc1ccc(NC(=O)C2=Cc3cc(-c4ccc(OCCCF)cc4)ccc3CCC2)cc1)C1CCOCC1  Ki (ligand displacement, radioligand): 1020 nM
COc1cc(OC)c(C(=O)CCCCN2CCC3(CC2)NC(=O)NC3=O)cc1NS(=O)(=O)c1ccc(C(F)(F)F)cc1  Ki (ligand displacement, radioligand): 0.99 nM
C#CCOCCOc1ccc2c3c1C1CCCC1N3CCNC2 (racemic)  EC50 (calcium signal, agonist, fluorescence): 53.4 nM
